Results on twelve compounds are retold here after ChEMBL document CHEMBL3286172, “Exploring the role of 2-chloro-6-fluoro substitution in 2-alkylthio-6-benzyl-5-alkylpyrimidin-4(3H)-ones: effects in HIV-1-infected cells and in HIV-1 reverse transcriptase enzymes” (J Med Chem, 2014).

Series [1] concerns Human immunodeficiency virus 1. Kind of series: Antiviral activity against wild type HIV-1 NL4-3 infected in human MT4 cells assessed as inhibition of virus-induced cytopathic effect by MTT method. Type of series: functional, organism-based. Particulars: Human immunodeficiency virus 1, NL4-3, MT4. The essentials:
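MT-4 lymphoid cells infected with wild-type HIV-1 NL4-3 while exposed to a range of drug concentrations. Viable cells counted by tetrazolium (MTT) colorimetry at day 5 post-infection. Means of at least two experiments.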

Series [2] is described as follows: Cytotoxicity against human MT4 cells assessed as induction of cell death by MTT method. The series is classed as cell-based. The procedure, abridged: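 Mock-infected MT-4 cells exposed to a range of drug concentrations. Viability read by MTT colorimetry at day 5. […] Top concentration was limited where compound precipitated in the culture medium. Means of at least two experiments.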

Series [3] can be described thus: Selectivity index, ratio of CC50 for human MT4 cells to EC50 for wild type HIV-1 NL4-3 infected in human MT4 cells. Particulars: read-out: Ratio CC50/EC50. Type of series: toxicity, cell-based. The procedure, abridged: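 Ratio of CC50 to EC50, both from MTT readings in MT-4 cells at day 5. CC50 was taken in mock-infected cells and EC50 in cells infected with wild-type NL4-3. Values are means of at least two experiments.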

Series [4] concerns Human immunodeficiency virus 1. Kind of series: Antiviral activity against HIV-1 harboring NNTRI-resistant reverse transcriptase K103N mutant infected in human MT4 cells assessed as inhibition of virus-induced cytopathic effect by MTT method. Particulars: Human immunodeficiency virus 1, MT4. Type of series: functional, organism-based.
In series [5] the test system is Human immunodeficiency virus 1. The series can be described thus: Antiviral activity against HIV-1 harboring NNTRI-resistant reverse transcriptase Y181C mutant infected in human MT4 cells assessed as inhibition of virus-induced cytopathic effect by MTT method. Type of series: functional, organism-based. Particulars: Human immunodeficiency virus 1, MT4. The procedure, abridged: (§1)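 MT-4 lymphoid cells infected with HIV-1 carrying RT K103N, Y181C or Y188L, with a range of drug concentrations present. Viable cells counted by MTT colorimetric assay at day 5 post-infection. […] Highest concentration tested was limited by precipitation in culture medium. Means of at least two experiments.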

For series [6], the system named is Human immunodeficiency virus 1. Kind of series: Antiviral activity against HIV-1 harboring NNTRI-resistant reverse transcriptase Y188L mutant infected in human MT4 cells assessed as inhibition of virus-induced cytopathic effect by MTT method. Particulars: Human immunodeficiency virus 1, MT4. The series is classed as functional, organism-based. The procedure, abridged: as §1

The subject of series [7] is Human immunodeficiency virus 1. The series can be described thus: Fold resistance, ratio of EC50 for HIV-1 harboring NNTRI-resistant reverse transcriptase K103N mutant infected in human MT4 cells to EC50 for wild type HIV-1 NL4-3 infected in human MT4 cells. Type of series: functional.
The subject of series [8] is Human immunodeficiency virus 1. Kind of series: Fold resistance, ratio of EC50 for HIV-1 harboring NNTRI-resistant reverse transcriptase Y181C mutant infected in human MT4 cells to EC50 for wild type HIV-1 NL4-3 infected in human MT4 cells. The series is classed as functional. The procedure, abridged: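 MT-4 cells infected with HIV-1 mutant (K103N or Y181C) or wild-type NL4-3, with drug present. […] Fold resistance is the mutant EC50 divided by the wild-type NL4-3 EC50. EC50 values are means of at least two experiments.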

Series [9] has as its system Human immunodeficiency virus 1. Kind of series: Fold resistance, ratio of EC50 for HIV-1 harboring NNTRI-resistant reverse transcriptase Y188L mutant infected in human MT4 cells to EC50 for wild type HIV-1 NL4-3 infected in human MT4 cells. Type of series: functional. The procedure, abridged:
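HIV-1 NL4-3 (wt) or Y188L mutant infection of MT-4 cells across a range of drug concentrations. Viable cells were counted by MTT at day 5 post-infection. […] Fold resistance is mutant EC50 over wt EC50. Means of at least two experiments.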

Series [10] concerns the target Human immunodeficiency virus type 1 reverse transcriptase (Human immunodeficiency virus 1) (UniProt Q72547).
The subject of series [11] is Human immunodeficiency virus type 1 reverse transcriptase (Human immunodeficiency virus 1), Q72547 [K103N].
In series [12] the test system is Human immunodeficiency virus type 1 reverse transcriptase (Human immunodeficiency virus 1), Q72547 [L100I].
The subject of series [13] is Human immunodeficiency virus 1. Kind of series: Fold resistance, ratio of ID50 for HIV-1 recombinant NNTRI-resistant reverse transcriptase K103N mutant to ID50 for wild type HIV-1 recombinant reverse transcriptase. The essentials:
(§2)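 Recombinant wt or mutant HIV-1 RT, purified to >95%, at 2-4 nM. RNA-dependent DNA polymerase activity with 0.5 µg poly(rA)/oligo(dT)10:1 (0.3 µM 3'-OH ends), 10 µM [3H]-dTTP and 8% final DMSO. Incorporation was sampled at 2-min intervals. ID50 came from fitting to a fully non-competitive model. Ratio is ID50 mutant/ID50 wt. Means of at least three experiments.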

The subject of series [14] is Human immunodeficiency virus 1. The series can be described thus: Fold resistance, ratio of ID50 for HIV-1 recombinant NNTRI-resistant reverse transcriptase Y181I mutant to ID50 for wild type HIV-1 recombinant reverse transcriptase. The procedure, abridged:
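RNA-dependent DNA polymerase activity with 0.5 µg poly(rA)/oligo(dT)10:1 (0.3 µM 3'-OH ends), 10 µM [3H]-dTTP and 8% final DMSO. Incorporation was sampled at 2-min intervals. ID50 came from fitting to a fully non-competitive model. Means of at least three experiments.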

The test system of series [15] is Human immunodeficiency virus 1. The series can be described thus: Fold resistance, ratio of ID50 for HIV-1 recombinant NNTRI-resistant reverse transcriptase L100I mutant to ID50 for wild type HIV-1 recombinant reverse transcriptase. The essentials: as §2

Consider `CCC(c1nc(SC2CCCC2)[nH]c(=O)c1C)c1c(F)cccc1F` (racemic), for which the EC50 in series [1] amounted to 11 nM; in [4] it was 1000 nM; in series [5], 1100 nM; in [6] it was 1600 nM. Further, the CC50 in series [2] turned out to be 30000 nM. Further, in series [3], the selectivity ratio amounted to 2730. Moreover, the entries for the “Ratio EC50” value in series [7], in series [8] and in series [9] were 91, 100 and 145, respectively. The ID50 in series [10] turned out to be 5 nM; in series [11] it was 380 nM; in series [12], 110 nM.
As for `CCCSc1nc(C(CC)c2c(F)cccc2Cl)c(C)c(=O)[nH]1` (racemic), the EC50 is 26 nM in series [1], 2100 nM in series [4], 2800 nM in series [5] and greater than 3000 nM in series [6]. The CC50 in series [2] is greater than 3000 nM. In addition, the selectivity ratio in series [3] was greater than 115. Besides, the “Ratio EC50” value in series [7] was determined as 81; in [8], 108. Moreover, the Ratio is 126 in series [13], 700 in [14] and 48 in series [15]. Moreover, the ID50 in [10] worked out at 5 nM; in series [11], 630 nM; in [12], 240 nM.
On to `CCCSc1nc(C(CC)c2c(F)cccc2F)c(C)c(=O)[nH]1` (racemic), for which the EC50 was 12 nM in series [1], greater than 3000 nM in series [4], greater than 3000 nM in series [5] and greater than 3000 nM in [6]. Further, the CC50 in series [2] is greater than 3000 nM. In addition, in series [3], the selectivity ratio was greater than 250. The Ratio in [13] came out at 70; in series [14], 600; in [15], 37. The ID50 is 6 nM in [10], 420 nM in series [11] and 220 nM in [12].
Take `CCC(C)Sc1nc(C(CC)c2c(F)cccc2F)c(C)c(=O)[nH]1` (racemic): the EC50 in [1] was 0.8 nM; in series [4], 200 nM; in series [5], 300 nM; in series [6], 900 nM. Moreover, the CC50 in series [2] is greater than 3000 nM. The selectivity ratio in series [3] was greater than 3750. For the same compound, the “Ratio EC50” value in [7] was found to be 250; in series [8], 375; in [9], 1125. In addition, the ID50 in series [10] was 6 nM; in series [11] it was 140 nM; in [12], 48 nM.
Regarding `CC(C)Sc1nc(C(C)c2c(F)cccc2Cl)cc(=O)[nH]1` (racemic), the EC50 in series [1] was determined as 2 nM; in [4], 1100 nM; in series [5], 7500 nM; in [6] it was 30700 nM. Besides, the CC50 in series [2] was greater than 75000 nM. In [3], the selectivity ratio was greater than 37500. Also, the “Ratio EC50” value amounted to 550 in [7], 3750 in series [8] and 15350 in series [9]. The ID50 is 8 nM in [10], 1300 nM in series [11] and 340 nM in [12].
For `CC[C@@H](C)Sc1nc([C@H](C)c2c(F)cccc2Cl)cc(=O)[nH]1`, the EC50 in [1] stood at 0.3 nM; in series [4] it was 200 nM; in [5] it was 580 nM; in series [6], 860 nM. Moreover, the CC50 in series [2] is greater than 31000 nM. Besides, in series [3], the selectivity ratio was greater than 103000. Further, the “Ratio EC50” value in series [7] was determined as 610; in [8], 1924; in series [9], 2859. Moreover, the figures for the Ratio in [13], in series [14] and in series [15] were 488, 3750 and 18, respectively.
For the compound `CCC(c1nc(SC(C)C)[nH]c(=O)c1C)c1c(F)cccc1F` (racemic), the EC50 in series [1] worked out at 4 nM; in series [4] it was 530 nM; in series [5], 750 nM; in series [6], 270 nM. Moreover, the CC50 in series [2] was greater than 30000 nM. Also, the selectivity ratio in series [3] was greater than 7500. Moreover, the “Ratio EC50” value in series [7] was determined as 132; in series [8] it was 187; in [9] it was 67. The ID50 in [10] was 4 nM; in [11], 310 nM; in [12] it was 210 nM.
As for `CCc1c(C(C)c2c(F)cccc2F)nc(SC2CCCC2)[nH]c1=O` (racemic), the EC50 in series [1] was 160 nM; in series [4] it was greater than 3000 nM; in [5], greater than 3000 nM; in [6], greater than 3000 nM. For the same compound, the CC50 in series [2] was greater than 3000 nM. The selectivity ratio in series [3] is greater than 19. The Ratio was 100 in series [13], 900 in series [14] and 65 in series [15]. For the same compound, the ID50 was found to be 2 nM in series [10], 200 nM in [11] and 130 nM in series [12].
Consider `CCCSc1nc(C(C)c2c(F)cccc2Cl)cc(=O)[nH]1` (racemic), for which the half-maximal effective concentration (EC50) in series [1] turned out to be 3 nM; in [4], 890 nM; in series [5], 2300 nM; in [6], 7900 nM. Besides, the CC50 in series [2] was greater than 75000 nM. Also, the selectivity ratio in [3] is greater than 25000. For the same compound, the “Ratio EC50” value in series [7] is on record as 297; in series [8], 767; in series [9], 2633. Further, the ID50 amounted to 8 nM in series [10], 1300 nM in [11] and 500 nM in series [12].
Consider `CCC(C)Sc1nc(C(C)c2c(F)cccc2Cl)cc(=O)[nH]1` (racemic), for which the half-maximal effective concentration (EC50) came to 1 nM in series [1], 1000 nM in series [4], 3600 nM in [5] and 7500 nM in series [6]. In addition, the CC50 in [2] was greater than 73000 nM. The selectivity ratio in series [3] is greater than 73000. Further, the “Ratio EC50” value in [7] is listed as 1000; in series [8], 3600; in series [9], 7500. Also, the values for the Ratio in series [13], in series [14] and in [15] were 375, 2640 and 25, respectively.
Take `CCCCSc1nc(C(C)c2c(F)cccc2F)c(CC)c(=O)[nH]1` (racemic): the EC50 in series [1] is 57 nM; in series [4] it was greater than 3000 nM; in series [5], greater than 3000 nM; in [6], greater than 3000 nM. The CC50 in series [2] was greater than 3000 nM. Further, the selectivity ratio in series [3] was greater than 53. In addition, the Ratio is 130 in series [13], 1000 in series [14] and 93 in series [15]. Further, the ID50 in series [10] turned out to be 3 nM; in series [11] it was 390 nM; in series [12] it was 280 nM.
In the case of `CC[C@H](C)Sc1nc([C@H](C)c2c(F)cccc2Cl)cc(=O)[nH]1` (racemic), the EC50 in series [1] was found to be 11 nM; in [4], 1220 nM; in series [5], 1240 nM; in series [6], 7400 nM. Moreover, in series [2], the CC50 is greater than 39000 nM. The selectivity ratio in series [3] was greater than 3540. The “Ratio EC50” value is 111 in series [7], 113 in series [8] and 673 in series [9]. For the same compound, the results for the Ratio in [13] and in [15] were 229 and 24, respectively.
